Experimental data: PMC8012241 (Alzheimer's & Dementia : Translational Research & Clinical …, 2021)
Peptide text beside a SMILES is read from it.

Legend:
[1] = molecular target: solid insoluble form Aβ42 (s‐Aβ42) (Homo sapiens, UniProt P05067); assay: Proteolysis of solid insoluble s-Aβ42 by the peptide; format: biochemical; settings: over 7 days; 27% with peptide minus 17% without
In short: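 s-Aβ42 (0.3 mg), washed with CH3CN and CH3OH, was incubated with or without peptide (1 mM final) with HSA (0.125% w/v) in PBS at 37°C for 7 days, at five times the a-Aβ42 scale. HPLC was run daily and fragments were identified by ESI-MS. Solid weight was recorded on day 0 and day 7. The net decrease ratio is the with-peptide decrease minus the without-peptide decrease.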

[2] = Plasma clearance following intravenous bolus injection; format: in vivo, Male Wistar/ST rats; settings: rat
[3] = Plasma level and brain uptake following intraperitoneal and nasal administration; format: in vivo, male ddY mice; settings: mouse; for AUC(0-t): male, ddY, 1 mg
In short: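 Male ddY mice (25 g) received 1 mg of peptide either intranasally into the left nostril (100 mg/mL in PBS, 10 µL) or intraperitoneally (10 mg/mL in PBS). Blood was drawn at 5, 15 and 30 min. Brains were taken at 30 min after saline/heparin cardiac perfusion. Plasma and brain homogenate were extracted with methanol and assayed by positive-mode LC/MS on C18 (acetonitrile:0.1% acetic acid 10/90). AUC was computed to 30 min.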

A549 cells = assay: Effect on the growth of A549 cells; format: cell-based, human; settings: 72 hours
In short: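 A549 cells were grown in DMEM with 10% FBS and penicillin/streptomycin at 37°C in 5% CO2, then seeded at 4 x 10^3 cells/well. After 24 h the medium was replaced and cells were treated with 0.2 mM test peptide, 0.2 mM FLAG peptide or 4 µM cisplatin for 72 h. WST-8 was added for 1 h. Absorbance was read at 450 nm against a 620 nm reference.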

[4] = In vitro stability in plasma and whole blood; format: in vitro ADME; settings: data not shown
[5] = molecular target: authentic soluble form Aβ42 (a‐Aβ42) (Homo sapiens, UniProt P05067); settings: cleaved in the central region; cited from earlier work
amyloid beta 42 (Aβ42) = settings: serine protease inhibitor AEBSF; cited from earlier work
[6] = male, Wistar/ST, plasma, iv, 2 mg/animal

solid insoluble form Aβ42 (s‐Aβ42), sequence (P05067 672-713): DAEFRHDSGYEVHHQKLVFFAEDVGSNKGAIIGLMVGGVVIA
authentic soluble form Aβ42 (a‐Aβ42), sequence (P05067 672-713): as above

Compound: CC[C@H](C)[C@H](NC(=O)[C@H](CCSC)NC(=O)[C@H](CCCNC(=N)N)NC(=O)[C@H](Cc1ccc(O)cc1)NC(=O)[C@H](C)NC(=O)[C@H](CCC(N)=O)NC(=O)CNC(=O)[C@H](CCCCN)NC(=O)[C@@H](N)CO)C(=O)O [ANA‐TA9] (H-SKGQAYRMI-OH)
- decreasing ratio of s‐Aβ42 by ANA‐TA9 (corrected for incubation without peptide) [1]: 10%
- AUC [2, 6]: 124 ng·h/mL
- clearance [2, 6]: 270 mL/min
- initial half‐life in plasma ([2]; i.v. bolus 2 mg/head, LC/MS): 10 s
- plasma concentration post‐injection ([2]; i.v. bolus 2 mg/head, within 15 minutes post-injection, LC/MS): below the detection limit
- AUC(0-t) ([3]; inhaled or intranasal): 27.2 ng·h/mL
- AUC(0-t) ([3]; ip): 193 ng·h/mL
- nasal AUC as percentage of intraperitoneal AUC ([3]; up to 30 minutes, 1 mg each route): 14%
- effect on the growth of A549 cells (A549 cells; 0.2 mM, WST-8, compared to 0.2 mM FLAG peptide control): did not show a significant inhibitory effect
- in vitro stability in plasma and whole blood [4]: not particularly labile

Compound: [NH2][Pt]([NH2])([Cl])[Cl] [CDDP, Cisplatin, reference compound]
- effect on the growth of A549 cells (A549 cells; 4 μM, WST-8, positive control): inhibited the growth

Compound: YKGSGFRMI [JAL‐TA9]
- cleavage of a‐Aβ42 and s‐Aβ42 [5]: cleaved
- effect of AEBSF on proteolytic activity (amyloid beta 42 (Aβ42)): completely inhibited
